System: Fibroblast
Assay: Multiplex assay against human fibroblast
Format: toxicity, cell-based
Procedure, shortened: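 With compound added, live cells were imaged on a CQ1 microscope at 37°C and 5% CO2; staining with Hoechst33342, BioTracker Green Microtubule Cytoskeleton Dye, MitoTracker Red and Annexin V Alexa Fluor 680 had been done at seeding. The CellPathfinder machine-learning gating scheme split cells into Hoechst high-intensity objects or normal cells, normal cells into healthy, pyknosed or fragmented nuclei, and pyknosed cells into mitotic or apoptotic. The tubulin, mitochondrial-mass and membrane-permeability phenotypes are per cents of healthy-nucleus cells.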

[1] = 12 h, 1 µM, compound concentration 1 uM, replicate 1
[2] = 12 h, 1 µM, compound concentration 1 uM, replicate 2
[3] = 12 h, 10 µM, compound concentration 10 uM, replicate 1
[4] = 12 h, 10 µM, compound concentration 10 uM, replicate 2
[5] = 24 h, 1 µM, compound concentration 1 uM, replicate 1
[6] = 24 h, 1 µM, compound concentration 1 uM, replicate 2
[7] = 24 h, 10 µM, compound concentration 10 uM, replicate 1
[8] = 24 h, 10 µM, compound concentration 10 uM, replicate 2
[9] = 48 h, 1 µM, compound concentration 1 uM, replicate 1
[10] = 48 h, 1 µM, compound concentration 1 uM, replicate 2
[11] = 48 h, 10 µM, compound concentration 10 uM, replicate 1
[12] = 48 h, 10 µM, compound concentration 10 uM, replicate 2

In the case of `Cl.N=C(N)NC(=O)Cc1c(Cl)cccc1Cl` [GUANFACINE HYDROCHLORIDE], the “Population Apoptotic (%)” value [1] is reported as 44%, the “Population Fragmented Nuclei (%)” value [1] is reported as 20% and the “Population Healthy Nuclei (%)” value [1] is reported as 62%. For the same compound, the “Population Hoechst High Intensity Objects (%)” value [1] was 2%, the “Population Membrane Permeable-Phenotype (%)” value [1] was 0% and the “Population Mitochondria Different-Phenotype (%)” value [1] was 4%. For the same compound, the “Population Mitotic Cells (%)” value [1] was 55%, the “Population Normal (%)” value [1] was 97% and the “Population Pyknosed Nuclei (%)” value [1] was 16%. For the same compound, the “Population Tubulin-Different-Phenotype (%)” value [1] was 32%, the “Total Cell Count” value [1] was 167 and the “Population Apoptotic (%)” value [2] was 28%. For the same compound, the “Population Fragmented Nuclei (%)” value [2] was 23%, the “Population Healthy Nuclei (%)” value [2] was 45% and the “Population Membrane Permeable-Phenotype (%)” value [2] was 3%. For the same compound, the “Population Mitochondria Different-Phenotype (%)” value [2] was 7%, the “Population Mitotic Cells (%)” value [2] was 71% and the “Population Pyknosed Nuclei (%)” value [2] was 31%. For the same compound, the “Population Tubulin-Different-Phenotype (%)” value [2] was 46%, the “Total Cell Count” value [2] was 149 and the “Population Apoptotic (%)” value [3] was 66%. The “Population Fragmented Nuclei (%)” value [3] was 16%, the “Population Healthy Nuclei (%)” value [3] was 68% and the “Population Hoechst High Intensity Objects (%)” value [3] was 0%. The “Population Membrane Permeable-Phenotype (%)” value [3] was 1%, the “Population Mitochondria Different-Phenotype (%)” value [3] was 5% and the “Population Mitotic Cells (%)” value [3] was 33%. The “Population Normal (%)” value [3] was 99%, the “Population Pyknosed Nuclei (%)” value [3] was 15% and the “Population Tubulin-Different-Phenotype (%)” value [3] was 24%. For the same compound, the “Total Cell Count” value [3] was 139, the “Population Apoptotic (%)” value [4] was 35% and the “Population Fragmented Nuclei (%)” value [4] was 22%. The “Population Healthy Nuclei (%)” value [4] was 47%, the “Population Hoechst High Intensity Objects (%)” value [4] was 10% and the “Population Membrane Permeable-Phenotype (%)” value [4] was 5%. For the same compound, the “Population Mitotic Cells (%)” value [4] was 64%, the “Population Normal (%)” value [4] was 89% and the “Population Pyknosed Nuclei (%)” value [4] was 29%. The “Population Tubulin-Different-Phenotype (%)” value [4] was 46%, the “Total Cell Count” value [4] was 127 and the “Population Apoptotic (%)” value [5] was 58%. The “Population Fragmented Nuclei (%)” value [5] was 22%, the “Population Healthy Nuclei (%)” value [5] was 62% and the “Population Hoechst High Intensity Objects (%)” value [5] was 1%. For the same compound, the “Population Membrane Permeable-Phenotype (%)” value [5] was 0%, the “Population Mitochondria Different-Phenotype (%)” value [5] was 5% and the “Population Mitotic Cells (%)” value [5] was 41%. For the same compound, the “Population Normal (%)” value [5] was 98%, the “Population Pyknosed Nuclei (%)” value [5] was 14% and the “Population Tubulin-Different-Phenotype (%)” value [5] was 26%. The “Total Cell Count” value [5] was 169, the “Population Apoptotic (%)” value [6] was 45% and the “Population Fragmented Nuclei (%)” value [6] was 23%. For the same compound, the “Population Healthy Nuclei (%)” value [6] was 46%, the “Population Hoechst High Intensity Objects (%)” value [6] was 6% and the “Population Membrane Permeable-Phenotype (%)” value [6] was 12%. For the same compound, the “Population Mitochondria Different-Phenotype (%)” value [6] was 8%, the “Population Mitotic Cells (%)” value [6] was 54% and the “Population Normal (%)” value [6] was 93%. For the same compound, the “Population Pyknosed Nuclei (%)” value [6] was 30%, the “Population Tubulin-Different-Phenotype (%)” value [6] was 50% and the “Total Cell Count” value [6] was 130. The “Population Apoptotic (%)” value [7] was 63%, the “Population Fragmented Nuclei (%)” value [7] was 17% and the “Population Healthy Nuclei (%)” value [7] was 68%. For the same compound, the “Population Hoechst High Intensity Objects (%)” value [7] was 1%, the “Population Membrane Permeable-Phenotype (%)” value [7] was 0% and the “Population Mitochondria Different-Phenotype (%)” value [7] was 4%. The “Population Mitotic Cells (%)” value [7] was 36%, the “Population Normal (%)” value [7] was 98% and the “Population Pyknosed Nuclei (%)” value [7] was 14%. The “Population Tubulin-Different-Phenotype (%)” value [7] was 19%, the “Total Cell Count” value [7] was 137 and the “Population Apoptotic (%)” value [8] was 25%. For the same compound, the “Population Fragmented Nuclei (%)” value [8] was 26%, the “Population Healthy Nuclei (%)” value [8] was 55% and the “Population Hoechst High Intensity Objects (%)” value [8] was 4%. The “Population Membrane Permeable-Phenotype (%)” value [8] was 13%, the “Population Mitochondria Different-Phenotype (%)” value [8] was 3% and the “Population Mitotic Cells (%)” value [8] was 75%. The “Population Normal (%)” value [8] was 95%, the “Population Pyknosed Nuclei (%)” value [8] was 18% and the “Population Tubulin-Different-Phenotype (%)” value [8] was 58%. The “Total Cell Count” value [8] was 114, the “Population Apoptotic (%)” value [9] was 61% and the “Population Fragmented Nuclei (%)” value [9] was 25%. The “Population Healthy Nuclei (%)” value [9] was 63%, the “Population Hoechst High Intensity Objects (%)” value [9] was 1% and the “Population Membrane Permeable-Phenotype (%)” value [9] was 0%. The “Population Mitochondria Different-Phenotype (%)” value [9] was 6%, the “Population Mitotic Cells (%)” value [9] was 38% and the “Population Normal (%)” value [9] was 98%. The “Population Pyknosed Nuclei (%)” value [9] was 11%, the “Population Tubulin-Different-Phenotype (%)” value [9] was 32% and the “Total Cell Count” value [9] was 162. For the same compound, the “Population Apoptotic (%)” value [10] was 50%, the “Population Fragmented Nuclei (%)” value [10] was 33% and the “Population Healthy Nuclei (%)” value [10] was 45%. The “Population Hoechst High Intensity Objects (%)” value [10] was 3%, the “Population Membrane Permeable-Phenotype (%)” value [10] was 4% and the “Population Mitochondria Different-Phenotype (%)” value [10] was 11%. The “Population Mitotic Cells (%)” value [10] was 50%, the “Population Normal (%)” value [10] was 96% and the “Population Pyknosed Nuclei (%)” value [10] was 21%. For the same compound, the “Population Tubulin-Different-Phenotype (%)” value [10] was 57%, the “Total Cell Count” value [10] was 145 and the “Population Apoptotic (%)” value [11] was 66%. The “Population Fragmented Nuclei (%)” value [11] was 22%, the “Population Healthy Nuclei (%)” value [11] was 67% and the “Population Hoechst High Intensity Objects (%)” value [11] was 1%. The “Population Membrane Permeable-Phenotype (%)” value [11] was 1%, the “Population Mitochondria Different-Phenotype (%)” value [11] was 6% and the “Population Mitotic Cells (%)” value [11] was 33%. For the same compound, the “Population Normal (%)” value [11] was 98%, the “Population Pyknosed Nuclei (%)” value [11] was 10% and the “Population Tubulin-Different-Phenotype (%)” value [11] was 24%. The “Total Cell Count” value [11] was 142, the “Population Apoptotic (%)” value [12] was 45% and the “Population Fragmented Nuclei (%)” value [12] was 39%. The “Population Healthy Nuclei (%)” value [12] was 41%, the “Population Hoechst High Intensity Objects (%)” value [12] was 6% and the “Population Membrane Permeable-Phenotype (%)” value [12] was 8%. For the same compound, the “Population Mitochondria Different-Phenotype (%)” value [12] was 2%, the “Population Mitotic Cells (%)” value [12] was 54% and the “Population Normal (%)” value [12] was 93%. The “Population Pyknosed Nuclei (%)” value [12] was 19%, the “Population Tubulin-Different-Phenotype (%)” value [12] was 67% and the “Total Cell Count” value [12] was 120.
